In ChEMBL document CHEMBL1153772 (J Nat Prod, 2009):
Activity calls are given as the source filed them. The rule behind the calls is not given here.

Experiments:
[1] = Metabolic stability in mouse liver microsomes assessed as compound metabolized at 1 uM in the presence of NADPH; format: ADME, Microsome; settings: read-out: Activity
[2] = Protein binding in mouse plasma at 10 uM; format: ADME, cell-free; settings: read-out: PPB (converted)
MCF7 = assay: Cytotoxicity against human MCF7 cells assessed cell growth; format: functional
CCRF-CEM = assay: Cytotoxicity against human CCRF-CEM cells assessed cell growth; format: functional
NCI-H522 = assay: Cytotoxicity against human NCI-H522 cells assessed cell growth; format: functional
SK-MEL-5 = assay: Cytotoxicity against human SK-MEL-5 cells assessed cell growth; format: functional
Homo sapiens = organism: Homo sapiens; assay: Stability in human plasma in presence of PBS at 40 uM after 3 hrs
OVCAR-3 = assay: Cytotoxicity against human OVCAR-3 cells assessed cell growth; format: functional
LOX IMVI = assay: Cytotoxicity against human LOXIMVI cells assessed cell growth; format: functional
DU-145 = assay: Cytotoxicity against human DU145 cells assessed cell growth; format: functional
786-0 = assay: Cytotoxicity against human 786-0 cells assessed cell growth; format: functional
SW-620 = assay: Cytotoxicity against human SW620 cells assessed cell growth; format: functional
UACC-62 = assay: Cytotoxicity against human UACC62 cells assessed cell growth; format: functional
SF-539 = assay: Cytotoxicity against human SF539 cells assessed cell growth; format: functional
ASPC1 = assay: Cytotoxicity against human AsPC1 cells; format: functional, cell-based
How it was run: (§1)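 IC50 value derived from at least three separate assay runs per sample.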

[3] = Stability in mouse plasma in presence of PBS at 40 uM after 3 hrs; format: ADME, cell-free; settings: read-out: Stability
SF-295 = assay: Cytotoxicity against human SF295 cells assessed cell growth; format: functional
SNB-19 = assay: Cytotoxicity against human SNB19 cells assessed cell growth; format: functional
OVCAR-5 = assay: Cytotoxicity against human OVCAR5 cells assessed cell growth; format: functional
[4] = Solubility at pH 6.2; format: physicochemical; settings: buffer
Pseudomonas aeruginosa = assay: […] activity against […] aeruginosa 27853 after 24 hrs by broth dilution assay; format: functional; settings: Pseudomonas aeruginosa, 27853, 24 h
How it was run: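 Broth microdilution in microtiter format at a seeding density of 10^3/mL. C. albicans was grown in Sabouraud dextrose broth; S. aureus and P. aeruginosa in cation-supplemented Mueller-Hinton broth. Incubated at 37°C, with growth scored after 24 h. MIC taken as the lowest concentration giving complete growth inhibition.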

UO-31 = assay: Cytotoxicity against human UO31 cells assessed cell growth; format: functional
T47D = assay: Cytotoxicity against human T47D cells assessed cell growth; format: functional
HCT-15 = assay: Cytotoxicity against human HCT15 cells assessed cell growth; format: functional
HT-29 = assay: Cytotoxicity against human HT-29 cells assessed cell growth; format: functional
HOP-62 = assay: Cytotoxicity against human HOP62 cells assessed cell growth; format: functional
Nucleic Acid = assay: Displacement of ethidium bromide from DNA; format: nucleic-acid assay
IGROV-1 = assay: Cytotoxicity against human IGROV1 cells assessed cell growth; format: functional
HL-60(TB) = assay: Cytotoxicity against human HL-60(TB) cells assessed cell growth; format: functional; how it was run: as §1
BXPC-3 = assay: Cytotoxicity against human BxPC3 cells; format: functional, cell-based; how it was run: as §1
PANC-1 [5] = assay: Cell cycle arrest in human PANC1 cells assessed as accumulation of cells at G1 phase at <=46.5 after 24 hrs by propidium iodide staining method; format: functional, cell-based
How it was run: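 PANC-1 cells in RPMI 1640 with 10% FBS, HEPES, antibiotics, glutamine, pyruvate and glucose, at 37°C in 5% CO2, exposed to varying compound concentrations for 24 h alongside methanol vehicle and paclitaxel positive controls. Cells then ethanol-fixed and stained with 0.02 mg/mL propidium iodide plus 0.1 mg/mL RNase A. Flow cytometry collected 10,000 events per sample, and DNA histograms were modelled for phase distribution.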

NCI-H460 = assay: Cytotoxicity against human NCI-H460 cells assessed cell growth; format: functional
NCI/ADR-RES [6] = assay: Cytotoxicity against human NCI/ADR-RES cells assessed cell growth; format: functional
KM12 = assay: Cytotoxicity against human KM12 cells assessed cell growth; format: functional
PANC-1 [7] = assay: Cytotoxicity against human PANC1 cells; format: functional, cell-based; how it was run: as §1
MDA-MB-468 = assay: Cytotoxicity against human MDA-MB-468 cells assessed cell growth; format: functional
ACHN = assay: Cytotoxicity against human ACHN cells assessed cell growth; format: functional
A498 = assay: Cytotoxicity against human A498 cells assessed cell growth; format: functional
MIA PaCa-2 = assay: Cytotoxicity against human MIAPaCa2 cells; format: functional, cell-based; how it was run: as §1
MDA-MB-435 = assay: Cytotoxicity against human MDA-MB-435 cells assessed cell growth; format: functional
NCI-H226 = assay: Cytotoxicity against human NCI-H226 cells assessed cell growth; format: functional
SK-OV-3 = assay: Cytotoxicity against human SKOV3 cells assessed cell growth; format: functional
[8] = Solubility at pH 5; format: physicochemical; settings: buffer
COLO 205 = assay: Cytotoxicity against human COLO205 cells assessed cell growth; format: functional
[9] = Stability in PBS at 40 uM after 3 hrs; format: physicochemical; settings: read-out: Stability
NCI/ADR-RES [10] = assay: Cytotoxicity against human NCI/ADR-RES cells; format: functional, cell-based; how it was run: as §1

CC(=O)N(C)CCc1cc(Br)c(OCCCNc2ncn(C)c3ncnc2-3)c(Br)c1 [APHROCALLISTIN]
metabolised at 1 µM [1]: 98.6% | fraction unbound at 10 µM [2]: 0.309 | Activity (MCF7): 39.83% | Activity (CCRF-CEM): 80.24% | Activity (NCI-H522): 36.6% | Activity (SK-MEL-5): 20% | remaining at 3 h, 40 µM (Homo sapiens): 103% | Activity (OVCAR-3): 87.3% | Activity (LOX IMVI): 55.23% | Activity (DU-145): 102.31% | Activity (786-0): 70.65% | Activity (SW-620): 89.87% | Activity (UACC-62): 79.32% | Activity (SF-539): 80.09% | IC50 (ASPC1): > 100 µM | remaining at 3 h, 40 µM [3]: 96.3% | Activity (SF-295): 50.01% | Activity (SNB-19): 71.64% | Activity (OVCAR-5): 88.65% | solubility [4]: > 267 µg/mL | MIC (Pseudomonas aeruginosa): > 500 µg/mL | Activity (UO-31): 79.45% | Activity (T47D): 26.91% | Activity (HCT-15): 99.13% | Activity (HT-29): 88.11% | Activity (HOP-62): 71.38% | Activity (Nucleic Acid): inactive | Activity (IGROV-1): 64.84% | Activity (HL-60(TB)): 39.94% | IC50 (BXPC-3): 70.9 µM | Activity (PANC-1 [5]): Active | Activity (NCI-H460): 60.08% | Activity (NCI/ADR-RES [6]): 72.89% | Activity (KM12): 88.97% | IC50 (PANC-1 [7]): 22.8 µM | Activity (MDA-MB-468): 25.48% | Activity (ACHN): 69.23% | Activity (A498): 71.71% | IC50 (MIA PaCa-2): 26.6 µM | Activity (MDA-MB-435): 62.57% | Activity (NCI-H226): 44.72% | Activity (SK-OV-3): 94.44% | solubility [8]: > 267 µg/mL | Activity (COLO 205): 104.32% | remaining at 3 h, 40 µM [9]: 99.7% | IC50 (NCI/ADR-RES [10]): 34.3 µM
